biological target: T1, GABA-A receptor; alpha-5/beta-3/gamma-2 (Homo sapiens, UniProt P18507+P28472+P31644); assay: Binding affinity for Gamma-aminobutyric acid A receptor alpha-5-beta-3-gamma-2; assay type: protein-complex assay
T1 sequence (P18507 whole entry): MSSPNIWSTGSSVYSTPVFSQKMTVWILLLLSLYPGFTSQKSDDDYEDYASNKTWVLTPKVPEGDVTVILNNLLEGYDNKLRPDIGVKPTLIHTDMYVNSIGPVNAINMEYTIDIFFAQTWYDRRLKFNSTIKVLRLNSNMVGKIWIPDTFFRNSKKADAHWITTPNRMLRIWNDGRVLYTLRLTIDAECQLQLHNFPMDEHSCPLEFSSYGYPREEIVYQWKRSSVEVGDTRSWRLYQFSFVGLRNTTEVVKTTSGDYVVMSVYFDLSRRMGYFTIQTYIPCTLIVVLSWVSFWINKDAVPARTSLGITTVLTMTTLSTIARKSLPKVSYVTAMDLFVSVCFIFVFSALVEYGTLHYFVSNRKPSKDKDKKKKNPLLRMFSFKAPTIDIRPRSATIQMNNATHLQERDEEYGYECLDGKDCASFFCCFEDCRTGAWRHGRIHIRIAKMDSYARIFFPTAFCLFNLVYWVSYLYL
T1 sequence (P28472 whole entry): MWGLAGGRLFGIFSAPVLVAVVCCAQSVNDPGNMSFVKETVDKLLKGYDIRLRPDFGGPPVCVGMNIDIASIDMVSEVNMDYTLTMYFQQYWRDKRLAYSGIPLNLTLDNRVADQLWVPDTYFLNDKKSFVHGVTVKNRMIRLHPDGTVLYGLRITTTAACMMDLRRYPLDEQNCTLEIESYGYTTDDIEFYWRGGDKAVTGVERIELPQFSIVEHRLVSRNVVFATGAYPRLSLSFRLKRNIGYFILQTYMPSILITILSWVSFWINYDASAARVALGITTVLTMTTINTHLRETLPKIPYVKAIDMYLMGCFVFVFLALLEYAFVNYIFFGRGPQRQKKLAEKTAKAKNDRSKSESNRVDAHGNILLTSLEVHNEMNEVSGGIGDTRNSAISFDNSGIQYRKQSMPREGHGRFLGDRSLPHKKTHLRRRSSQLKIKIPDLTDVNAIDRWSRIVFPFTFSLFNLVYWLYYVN
T1 sequence (P31644 whole entry): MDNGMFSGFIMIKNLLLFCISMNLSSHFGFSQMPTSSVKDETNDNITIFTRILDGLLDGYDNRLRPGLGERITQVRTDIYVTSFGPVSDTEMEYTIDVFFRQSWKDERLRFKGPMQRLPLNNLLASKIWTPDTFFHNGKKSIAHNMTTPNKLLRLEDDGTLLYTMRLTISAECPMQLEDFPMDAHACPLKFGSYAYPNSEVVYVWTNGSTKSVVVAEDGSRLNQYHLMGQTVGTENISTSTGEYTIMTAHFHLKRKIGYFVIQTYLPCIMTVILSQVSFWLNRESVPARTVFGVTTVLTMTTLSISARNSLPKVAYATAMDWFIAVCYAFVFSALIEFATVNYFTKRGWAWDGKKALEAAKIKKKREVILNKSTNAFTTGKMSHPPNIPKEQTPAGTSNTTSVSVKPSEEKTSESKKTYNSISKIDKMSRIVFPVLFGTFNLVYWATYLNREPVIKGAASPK

| Compound | Ki |
| --- | --- |
| CCOC(=O)c1ncn2c1CN(C)C(=O)c1cc(C#N)ccc1-2 | 0.006 µM |
| CCOC(=O)c1ncn2c1CN(C)C(=O)c1cc(C#CC[Si](C)(C)C)ccc1-2 | > 0.3 µM |
| C#Cc1ccc2c(c1)C(=O)N1CC[C@H]1c1c(-c3nc(C(C)C)no3)ncn1-2 | 0.0085 µM |
| CCOC(=O)c1ncn2c1CN(C)C(=O)c1cc(OCC)ccc1-2 | 0.00107 µM |
| CC(C)N(Cc1ncn2c1CN(C)C(=O)c1cc(Cl)ccc1-2)C(C)C | 1.35 µM |
| CCOC(=O)c1ncn2c1[C@@H]1CCN1C(=O)c1cc(C#C[Si](C)(C)C)ccc1-2 | 0.0026 µM |

biological target: GABA-A receptor; alpha-6/beta-3/gamma-2 (Homo sapiens, UniProt P18507+P28472+Q16445); assay: Binding affinity against Gamma-aminobutyric acid A receptor alpha-6-beta-3-gamma-2; assay type: protein-complex assay
Sequence (Q16445 whole entry, one chain of several): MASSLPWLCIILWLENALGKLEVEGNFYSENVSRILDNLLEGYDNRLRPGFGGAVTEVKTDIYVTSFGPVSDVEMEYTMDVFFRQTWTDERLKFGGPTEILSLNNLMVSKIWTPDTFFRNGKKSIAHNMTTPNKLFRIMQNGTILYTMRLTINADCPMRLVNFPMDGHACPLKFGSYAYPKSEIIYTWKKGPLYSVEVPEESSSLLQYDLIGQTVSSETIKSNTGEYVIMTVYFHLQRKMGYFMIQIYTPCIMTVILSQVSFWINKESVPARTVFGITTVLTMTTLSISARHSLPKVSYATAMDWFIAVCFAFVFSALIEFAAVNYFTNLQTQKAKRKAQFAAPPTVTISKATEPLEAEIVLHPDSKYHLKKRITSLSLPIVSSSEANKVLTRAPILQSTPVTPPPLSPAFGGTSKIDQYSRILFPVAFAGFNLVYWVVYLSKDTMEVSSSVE
Summary of the method: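 Cells scraped into PBS, spun at 3000g, resuspended in 10 mM KH₂PO₄/100 mM KCl pH 7.4. Nonspecific binding with 10⁻⁵ M diazepam; 1 h to equilibrium at 4 °C; filtration, ice-cold buffer wash, scintillation counting.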

| Compound | Ki |
| --- | --- |
| CCOC(=O)c1ncn2c1CN(C)C(=O)c1cc(C#N)ccc1-2 | > 1 µM |
| CCOC(=O)c1ncn2c1CN(C)C(=O)c1cc(C#CC[Si](C)(C)C)ccc1-2 | > 0.3 µM |
| C#Cc1ccc2c(c1)C(=O)N1CC[C@H]1c1c(-c3nc(C(C)C)no3)ncn1-2 | 0.267 µM |
| CCOC(=O)c1ncn2c1CN(C)C(=O)c1cc(OCC)ccc1-2 | 0.0515 µM |
| CC(C)N(Cc1ncn2c1CN(C)C(=O)c1cc(Cl)ccc1-2)C(C)C | 8.6 µM |
| CCOC(=O)c1ncn2c1[C@@H]1CCN1C(=O)c1cc(C#C[Si](C)(C)C)ccc1-2 | 0.18 µM |

biological target: GABA-A receptor; alpha-1/beta-3/gamma-2 (Homo sapiens) (UniProt P14867+P18507+P28472); assay: It is the ratio of Ki value for alpha-1-beta-3-gamma-2 to that of alpha-5-beta-3-gamma-2; assay type: protein-complex assay

| Compound | Ratio |
| --- | --- |
| CCOC(=O)c1ncn2c1CN(C)C(=O)c1cc(C#N)ccc1-2 | 1.67 |
| C#Cc1ccc2c(c1)C(=O)N1CC[C@H]1c1c(-c3nc(C(C)C)no3)ncn1-2 | 18 |
| CCOC(=O)c1ncn2c1CN(C)C(=O)c1cc(OCC)ccc1-2 | 12.4 |
| CC(C)N(Cc1ncn2c1CN(C)C(=O)c1cc(Cl)ccc1-2)C(C)C | 3.2 |
| CCOC(=O)c1ncn2c1[C@@H]1CCN1C(=O)c1cc(C#C[Si](C)(C)C)ccc1-2 | 32 |

biological target: T2, GABA-A receptor; alpha-1/beta-3/gamma-2 (Homo sapiens, UniProt P14867+P18507+P28472); assay: Binding affinity against alpha-1-beta-3-gamma-2 GABAA/BzR receptor subtype.; assay type: protein-complex assay
T2 sequence (P14867 whole entry): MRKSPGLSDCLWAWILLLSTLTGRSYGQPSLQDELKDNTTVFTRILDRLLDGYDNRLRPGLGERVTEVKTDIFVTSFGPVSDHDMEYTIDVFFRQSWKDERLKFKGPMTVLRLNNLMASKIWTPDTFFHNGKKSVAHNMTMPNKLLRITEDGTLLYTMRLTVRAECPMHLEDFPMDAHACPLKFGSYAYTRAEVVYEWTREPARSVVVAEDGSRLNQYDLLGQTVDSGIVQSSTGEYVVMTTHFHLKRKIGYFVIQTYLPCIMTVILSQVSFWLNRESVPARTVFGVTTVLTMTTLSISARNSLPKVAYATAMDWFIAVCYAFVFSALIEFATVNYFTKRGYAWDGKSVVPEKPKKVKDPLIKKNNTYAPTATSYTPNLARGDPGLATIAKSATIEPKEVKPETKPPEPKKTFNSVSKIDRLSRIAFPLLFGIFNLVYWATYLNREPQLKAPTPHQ
T2 sequence (P18507 whole entry): T1 sequence (P18507 whole entry)
T2 sequence (P28472 whole entry): T1 sequence (P28472 whole entry)

| Compound | Ki |
| --- | --- |
| CCOC(=O)c1ncn2c1CN(C)C(=O)c1cc(C#N)ccc1-2 | 0.01 µM |
| CCOC(=O)c1ncn2c1CN(C)C(=O)c1cc(C#CC[Si](C)(C)C)ccc1-2 | > 0.3 µM |
| C#Cc1ccc2c(c1)C(=O)N1CC[C@H]1c1c(-c3nc(C(C)C)no3)ncn1-2 | 0.156 µM |
| CCOC(=O)c1ncn2c1CN(C)C(=O)c1cc(OCC)ccc1-2 | 0.0112 µM |
| CC(C)N(Cc1ncn2c1CN(C)C(=O)c1cc(Cl)ccc1-2)C(C)C | 4.2 µM |
| CCOC(=O)c1ncn2c1[C@@H]1CCN1C(=O)c1cc(C#C[Si](C)(C)C)ccc1-2 | 0.083 µM |

biological target: T3, GABA-A receptor; alpha-3/beta-3/gamma-2 (Homo sapiens, UniProt P18507+P28472+P34903); assay: Binding affinity against alpha-3-beta-3-gamma-2 GABAA/BzR receptor subtype.; assay type: protein-complex assay
T3 sequence (P18507 whole entry): T1 sequence (P18507 whole entry)
T3 sequence (P28472 whole entry): T1 sequence (P28472 whole entry)
T3 sequence (P34903 whole entry): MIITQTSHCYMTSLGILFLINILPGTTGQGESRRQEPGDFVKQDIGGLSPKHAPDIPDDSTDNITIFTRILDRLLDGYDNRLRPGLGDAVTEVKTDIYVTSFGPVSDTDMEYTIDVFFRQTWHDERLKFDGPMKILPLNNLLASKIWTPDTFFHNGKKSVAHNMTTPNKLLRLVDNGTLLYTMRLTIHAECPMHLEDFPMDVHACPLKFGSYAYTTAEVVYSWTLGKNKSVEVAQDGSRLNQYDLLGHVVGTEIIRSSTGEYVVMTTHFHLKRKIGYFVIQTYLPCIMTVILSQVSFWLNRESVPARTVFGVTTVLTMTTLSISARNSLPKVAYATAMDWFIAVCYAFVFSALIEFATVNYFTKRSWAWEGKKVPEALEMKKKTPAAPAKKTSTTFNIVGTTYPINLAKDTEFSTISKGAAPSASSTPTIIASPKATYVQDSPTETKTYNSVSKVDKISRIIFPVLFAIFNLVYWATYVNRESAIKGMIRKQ

| Compound | Ki |
| --- | --- |
| CCOC(=O)c1ncn2c1CN(C)C(=O)c1cc(C#N)ccc1-2 | 0.019 µM |
| CCOC(=O)c1ncn2c1CN(C)C(=O)c1cc(C#CC[Si](C)(C)C)ccc1-2 | > 0.3 µM |
| C#Cc1ccc2c(c1)C(=O)N1CC[C@H]1c1c(-c3nc(C(C)C)no3)ncn1-2 | 0.122 µM |
| CCOC(=O)c1ncn2c1CN(C)C(=O)c1cc(OCC)ccc1-2 | 0.0169 µM |
| CC(C)N(Cc1ncn2c1CN(C)C(=O)c1cc(Cl)ccc1-2)C(C)C | 6.27 µM |
| CCOC(=O)c1ncn2c1[C@@H]1CCN1C(=O)c1cc(C#C[Si](C)(C)C)ccc1-2 | 0.048 µM |

biological target: T4, GABA-A receptor; alpha-2/beta-3/gamma-2 (Homo sapiens, UniProt P18507+P28472+P47869); assay: Binding affinity tested against alpha-2-beta-3-gamma-2 GABAA/BzR receptor subtype.; assay type: protein-complex assay
T4 sequence (P18507 whole entry): T1 sequence (P18507 whole entry)
T4 sequence (P28472 whole entry): T1 sequence (P28472 whole entry)
T4 sequence (P47869 whole entry): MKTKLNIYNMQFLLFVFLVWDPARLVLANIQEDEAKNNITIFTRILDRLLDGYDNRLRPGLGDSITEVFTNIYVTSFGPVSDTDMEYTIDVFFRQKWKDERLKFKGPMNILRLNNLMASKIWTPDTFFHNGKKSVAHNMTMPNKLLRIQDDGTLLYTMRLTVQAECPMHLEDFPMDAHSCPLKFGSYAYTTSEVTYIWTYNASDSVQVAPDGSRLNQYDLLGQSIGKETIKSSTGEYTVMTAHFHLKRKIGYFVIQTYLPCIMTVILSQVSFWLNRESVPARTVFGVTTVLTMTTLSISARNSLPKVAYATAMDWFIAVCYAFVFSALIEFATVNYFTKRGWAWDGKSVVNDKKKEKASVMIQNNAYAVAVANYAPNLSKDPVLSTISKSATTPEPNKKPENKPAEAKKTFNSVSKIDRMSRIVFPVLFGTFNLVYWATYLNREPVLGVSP

| Compound | Ki |
| --- | --- |
| CCOC(=O)c1ncn2c1CN(C)C(=O)c1cc(C#N)ccc1-2 | 0.045 µM |
| CCOC(=O)c1ncn2c1CN(C)C(=O)c1cc(C#CC[Si](C)(C)C)ccc1-2 | > 0.3 µM |
| C#Cc1ccc2c(c1)C(=O)N1CC[C@H]1c1c(-c3nc(C(C)C)no3)ncn1-2 | 0.088 µM |
| CCOC(=O)c1ncn2c1CN(C)C(=O)c1cc(OCC)ccc1-2 | 0.036 µM |
| CC(C)N(Cc1ncn2c1CN(C)C(=O)c1cc(Cl)ccc1-2)C(C)C | 12.6 µM |
| CCOC(=O)c1ncn2c1[C@@H]1CCN1C(=O)c1cc(C#C[Si](C)(C)C)ccc1-2 | 0.06 µM |
